Experimental data as given in ChEMBL document CHEMBL1129957, “Synthesis, antiproliferative and antiviral activity of imidazo[4,5-d]isothiazole nucleosides as 5:5 fused analogs of nebularine and 6-methylpurine ribonucleoside” (J Med Chem, 1997).

Key:
[1] = system: L1210; assay: Antiproliferative activity against murine L1210 cells; format: functional, cell-based; details: Mus musculus
Method in brief: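 Murine L1210 leukemia cells in Fischer's medium with 10% heat-inactivated horse serum; cells counted at 0, 24, 48, 72, 96 h with compound; growth rate from slope of semilog cell number vs time, as percent of control (doubling time 12 h). IC50 = concentration halving growth rate; average of two or three experiments.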

[2] = system: Human betaherpesvirus 5; assay: Antiviral activity against human cytomegalovirus (HCMV) in plaque reduction assay; format: functional, organism-based
Method in brief: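 HFF cells infected with roughly 100 pfu HCMV Towne per cm2; after adsorption, drug in growth medium at four to eight concentrations in duplicate wells; 7 days at 37 °C, crystal violet staining, microscopic plaque counts as percent reduction versus no-drug control. IC50 by regression on log concentration; average of duplicate experiments.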

[3] = system: KB; assay: Antiproliferative activity against KB cell; format: functional, cell-based; details: Homo sapiens
Method in brief: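 KB cells seeded at 3000-5000/well, compound added after overnight culture at 37 °C in quadruplicate at six to eight concentrations; 48 h incubation (about two population doublings) in CO2 incubator; ethanol fixation, 0.1% crystal violet stain, eluted dye read at 570 nm. IC50 from linear regression of percent inhibition against log concentration.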

[4] = system: HFF; assay: Inhibition against human foreskin fibroblast (HFF) in a visual assay at time of plaque enumeration; format: functional, cell-based
Method in brief: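 Stationary uninfected HFF cells, grown in MEM with 10% fetal bovine serum, inspected microscopically for cytotoxicity, scored visually when plaques were counted in the HCMV plaque assay.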

[5] = system: Human alphaherpesvirus 1; assay: Antiviral activity against herpes simplex virus type 1 (HSV-1) by ELISA test; format: functional, organism-based
Method in brief: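 BSC-1 cells (10 000/well) in MEM(E) plus 10% calf serum, incubated overnight at 37 °C, then drug in quadruplicate plus HSV-1 KOS at 100 pfu/well; 3 days at 37 °C; HRP-conjugated rabbit anti-HSV-1 antibody, TMB substrate, absorbance at 450 and 570 nm. Percent reduction versus virus-only control; IC50 by regression on log concentration.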

## c1ccc(CSc2nc3cnsc3[nH]2)cc1
[1]
  IC50: 0.3 µM
[2]
  IC50: 21 µM
[3]
  IC50: 0.2 µM
[4]
  IC50: 14 µM
[5]
  IC50: 15 µM

## Cc1nsc2c1nc(SCc1ccccc1)n2[C@@H]1O[C@H](CO)[C@@H](O)[C@H]1O
[1]
  IC50: > 100 µM
[2]
  IC50: > 100 µM
[3]
  IC50: > 100 µM
[4]
  IC50: > 100 µM
[5]
  IC50: > 100 µM

## Cc1nsc2c1ncn2[C@@H]1O[C@H](CO)[C@@H](O)[C@@H]1O
[1]
  IC50: > 100 µM
[2]
  IC50: > 100 µM
[3]
  IC50: > 100 µM
[4]
  IC50: > 100 µM
[5]
  IC50: > 100 µM

## CSc1nc2sncc2n1[C@@H]1O[C@H](CO)[C@@H](O)[C@H]1O
[1]
  IC50: 8.6 µM
[2]
  IC50: 32 µM
[3]
  IC50: 15 µM
[4]
  IC50: 21 µM
[5]
  IC50: 20 µM

## CSc1nc2c(C)nsc2n1[C@@H]1O[C@H](CO)[C@@H](O)[C@H]1O
[1]
  IC50: > 100 µM
[2]
  IC50: > 100 µM
[3]
  IC50: > 100 µM
[4]
  IC50: > 100 µM
[5]
  IC50: > 100 µM

## CSc1nc2cnsc2n1[C@@H]1O[C@H](CO)[C@@H](O)[C@H]1O
[1]
  IC50: > 100 µM
[2]
  IC50: > 100 µM
[3]
  IC50: > 100 µM
[4]
  IC50: > 100 µM
[5]
  IC50: > 100 µM

## CSc1nc2sncc2n1[C@@H]1O[C@H](CO)[C@@H](O)[C@@H]1O
[1]
  IC50: 11 µM
[2]
  IC50: 32 µM
[3]
  IC50: 15 µM
[4]
  IC50: 21 µM
[5]
  IC50: 25 µM

## CSc1nc2c(C)nsc2n1[C@@H]1O[C@H](CO)[C@@H](O)[C@@H]1O
[1]
  IC50: > 100 µM
[2]
  IC50: > 100 µM
[3]
  IC50: > 100 µM
[4]
  IC50: > 100 µM
[5]
  IC50: > 100 µM

## Cc1nsc2c1nc(SCc1ccccc1)n2[C@@H]1O[C@H](CO)[C@@H](O)[C@@H]1O
[1]
  IC50: > 100 µM
[2]
  IC50: > 100 µM
[3]
  IC50: > 100 µM
[4]
  IC50: > 100 µM
[5]
  IC50: > 100 µM

## CSc1nc2cnsc2n1[C@@H]1O[C@H](CO)[C@@H](O)[C@@H]1O
[1]
  IC50: > 100 µM
[2]
  IC50: > 100 µM
[3]
  IC50: > 100 µM
[4]
  IC50: > 100 µM
[5]
  IC50: 100 µM

## Cc1nsc2c1ncn2[C@@H]1O[C@H](CO)[C@@H](O)[C@H]1O
[1]
  IC50: 10 µM
[2]
  IC50: > 100 µM
[3]
  IC50: 90 µM
[4]
  IC50: 150 µM
[5]
  IC50: > 100 µM

## CSc1nc2sncc2n1[C@H]1C[C@H](O)[C@@H](CO)O1
[1]
  IC50: 20 µM
[2]
  IC50: 22 µM
[3]
  IC50: 6 µM
[4]
  IC50: 15 µM
[5]
  IC50: 10 µM

## OC[C@H]1O[C@@H](n2c(SCc3ccccc3)nc3sncc32)C[C@@H]1O
[1]
  IC50: 2.2 µM
[2]
  IC50: 3.2 µM
[3]
  IC50: 3 µM
[4]
  IC50: 2.1 µM
[5]
  IC50: 15 µM

## CSc1nc2snc(C)c2n1[C@H]1C[C@H](O)[C@@H](CO)O1
[1]
  IC50: 33 µM
[2]
  IC50: 32 µM
[3]
  IC50: 30 µM
[4]
  IC50: 32 µM
[5]
  IC50: 60 µM

## CSc1nc2c(C)nsc2n1[C@H]1C[C@H](O)[C@@H](CO)O1
[1]
  IC50: > 100 µM
[2]
  IC50: > 100 µM
[3]
  IC50: > 100 µM
[4]
  IC50: > 100 µM
[5]
  IC50: > 100 µM

## CSc1nc2cnsc2n1[C@H]1C[C@H](O)[C@@H](CO)O1
[1]
  IC50: > 100 µM
[2]
  IC50: > 100 µM
[3]
  IC50: > 100 µM
[4]
  IC50: > 100 µM
[5]
  IC50: > 100 µM

## Cc1nsc2ncn([C@H]3C[C@H](O)[C@@H](CO)O3)c12
[1]
  IC50: 78 µM
[2]
  IC50: > 100 µM
[3]
  IC50: > 100 µM
[4]
  IC50: > 100 µM
[5]
  IC50: > 100 µM

## OC[C@H]1O[C@@H](n2c(SCc3ccccc3)nc3cnsc32)C[C@@H]1O
[1]
  IC50: 8 µM
[2]
  IC50: > 100 µM
[3]
  IC50: > 100 µM
[4]
  IC50: > 100 µM
[5]
  IC50: > 100 µM

## Cc1nsc2c1nc(SCc1ccccc1)n2[C@H]1C[C@H](O)[C@@H](CO)O1
[1]
  IC50: > 100 µM
[2]
  IC50: > 100 µM
[3]
  IC50: > 100 µM
[4]
  IC50: > 100 µM
[5]
  IC50: > 100 µM

## Cc1nsc2c1ncn2[C@H]1C[C@H](O)[C@@H](CO)O1
[1]
  IC50: > 100 µM
[2]
  IC50: > 100 µM
[3]
  IC50: > 100 µM
[4]
  IC50: > 100 µM
[5]
  IC50: > 100 µM

## Cc1nsc2[nH]c(SCc3ccccc3)nc12
[1]
  IC50: 7 µM
[2]
  IC50: 21 µM
[3]
  IC50: 9 µM
[4]
  IC50: 10 µM
[5]
  IC50: 45 µM

## Cc1nsc2[nH]cnc12
[1]
  IC50: 17 µM
[2]
  IC50: 32 µM
[3]
  IC50: 20 µM
[4]
  IC50: 32 µM
[5]
  IC50: 45 µM

## CSc1nc2cnsc2[nH]1
[1]
  IC50: 7 µM
[2]
  IC50: 32 µM
[3]
  IC50: 15 µM
[4]
  IC50: 32 µM
[5]
  IC50: 45 µM

## CSc1nc2c(C)nsc2[nH]1
[1]
  IC50: 13 µM
[2]
  IC50: 18 µM
[3]
  IC50: 60 µM
[4]
  IC50: 26 µM
[5]
  IC50: 60 µM

## OC[C@H]1OC(n2c(SCc3ccccc3)nc3cnsc32)[C@@H](O)[C@@H]1O (stereo not given in full)
[1]
  IC50: > 100 µM
[2]
  IC50: > 100 µM
[3]
  IC50: > 100 µM
[4]
  IC50: > 100 µM
[5]
  IC50: > 100 µM

## OC[C@H]1OC(n2c(SCc3ccccc3)nc3sncc32)[C@@H](O)[C@@H]1O (stereo not given in full)
[1]
  IC50: 1.5 µM
[2]
  IC50: 3.2 µM
[3]
  IC50: 3 µM
[4]
  IC50: 2.1 µM
[5]
  IC50: > 100 µM

## Cc1nsc2ncn(C3O[C@H](CO)[C@@H](O)[C@H]3O)c12 (stereo not given in full)
[1]
  IC50: 100 µM
[2]
  IC50: 32 µM
[3]
  IC50: > 100 µM
[4]
  IC50: 32 µM
[5]
  IC50: 70 µM
